# Activity calls are given as the source filed them. The rule behind the calls is not given here.
# Columns and labels:
# [1] = biological target: T1, Proteasome subunit beta type-8 (Homo sapiens, UniProt P28062); test: Inhibition of human immunoproteasome beta 5i subunit using Suc-LLVY-AMC as substrate preincubated for 30 mins followed by substrate addition and measured for 120 mins by fluorescence based assay
# T1 sequence (P28062 whole entry): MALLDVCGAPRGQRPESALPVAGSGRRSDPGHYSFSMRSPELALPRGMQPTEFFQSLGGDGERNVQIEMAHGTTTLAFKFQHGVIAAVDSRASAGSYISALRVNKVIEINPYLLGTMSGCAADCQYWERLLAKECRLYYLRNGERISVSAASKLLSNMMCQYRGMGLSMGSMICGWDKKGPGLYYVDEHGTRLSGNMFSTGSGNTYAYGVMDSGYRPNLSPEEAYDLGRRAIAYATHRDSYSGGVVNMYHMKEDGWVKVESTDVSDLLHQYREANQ
# [2] = biological target: T2, Proteasome subunit beta type-10 (Homo sapiens) (UniProt P40306); test: Inhibition of human immunoproteasome beta 2i subunit at 10 uM using Boc-LRR-AMC as substrate preincubated for 30 mins followed by substrate addition measured for 120 mins by fluorescence based assay
# T2 sequence (whole entry): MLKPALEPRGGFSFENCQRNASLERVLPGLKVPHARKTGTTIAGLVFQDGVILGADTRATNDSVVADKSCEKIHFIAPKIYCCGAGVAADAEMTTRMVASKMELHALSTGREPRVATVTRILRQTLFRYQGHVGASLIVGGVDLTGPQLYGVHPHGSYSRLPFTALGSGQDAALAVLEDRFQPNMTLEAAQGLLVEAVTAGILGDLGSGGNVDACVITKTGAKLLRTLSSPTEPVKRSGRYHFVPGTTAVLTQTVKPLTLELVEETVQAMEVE
# In short: (§1)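 Purified human immunoproteasome or constitutive proteasome subunit activities measured with fluorogenic substrates in presence of 10 μM compound; reported as residual activity.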
# [3] = biological target: T3, Proteasome subunit beta type-9 (Homo sapiens) (UniProt P28065); test: Inhibition of human immunoproteasome beta 1i subunit at 10 uM using Ac-PAL-AMC as substrate preincubated for 30 mins followed by substrate addition measured for 120 mins by fluorescence based assay; in short: as §1
# T3 sequence (whole entry): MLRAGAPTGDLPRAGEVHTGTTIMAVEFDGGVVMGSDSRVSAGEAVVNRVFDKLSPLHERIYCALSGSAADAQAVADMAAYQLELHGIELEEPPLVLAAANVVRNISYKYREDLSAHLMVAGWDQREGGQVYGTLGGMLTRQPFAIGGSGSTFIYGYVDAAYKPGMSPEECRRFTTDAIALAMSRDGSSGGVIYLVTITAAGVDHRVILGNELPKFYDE
# [4] = biological target: T4, Proteasome Macropain subunit MB1 (Homo sapiens, UniProt P28074); test: Inhibition of human constitutive proteasome beta 5 subunit at 10 uM using Suc-LLVY-AMC as substrate preincubated for 30 mins followed by substrate addition measured for 120 mins by fluorescence based assay; details: 2 h; in short: as §1
# T4 sequence (P28074 whole entry): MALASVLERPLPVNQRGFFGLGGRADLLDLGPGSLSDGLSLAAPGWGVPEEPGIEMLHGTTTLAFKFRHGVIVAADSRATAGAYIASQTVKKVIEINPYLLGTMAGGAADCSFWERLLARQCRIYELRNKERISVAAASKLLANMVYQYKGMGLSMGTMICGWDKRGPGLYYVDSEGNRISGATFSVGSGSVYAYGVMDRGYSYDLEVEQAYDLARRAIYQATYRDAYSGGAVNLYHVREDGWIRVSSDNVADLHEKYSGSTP
# [5] = biological target: T5, Proteasome subunit beta type-10 (Homo sapiens, UniProt P40306); test: Inhibition of human immunoproteasome beta 2i subunit using Boc-LRR-AMC as substrate preincubated for 30 mins followed by substrate addition measured for 120 mins by fluorescence based assay
# T5 sequence (P40306 whole entry): T2 sequence (whole entry)
# [6] = biological target: T6, Proteasome subunit beta type-9 (Homo sapiens, UniProt P28065); test: Inhibition of human immunoproteasome beta 1i subunit using Ac-PAL-AMC as substrate preincubated for 30 mins followed by substrate addition measured for 120 mins by fluorescence based assay
# T6 sequence (P28065 whole entry): T3 sequence (whole entry)
# [7] = biological target: T4, Proteasome Macropain subunit MB1; test: Inhibition of human constitutive proteasome beta 5 subunit using Suc-LLVY-AMC as substrate preincubated for 30 mins followed by substrate addition measured for 120 mins by fluorescence based assay
# [8] = biological target: T7, Proteasome subunit beta type-8 (Homo sapiens) (UniProt P28062); test: Inhibition of human immunoproteasome beta 5i subunit using Suc-LLVY-AMC as substrate assessed as residual activity at 10 uM preincubated for 30 mins followed by substrate addition measured for 120 mins by fluorescence based assay relative to control; in short: as §1
# T7 sequence (whole entry): T1 sequence (P28062 whole entry)
# Homo sapiens = species: Homo sapiens; test: Selectivity ratio of IC50 for human constitutive proteasome beta 5 subunit to IC50 for human immunoproteasome beta 5i subunit
# [9] = biological target: T7, Proteasome subunit beta type-8 (Homo sapiens); test: Irreversible inhibition of human immunoproteasome beta 5i subunit assessed as recovery of enzyme activity at 1060 nM using Suc-LLVY-AMC as substrate preincubated for 30 mins followed by 100-fold diluted substrate addition by rapid dilution assay relative to control; set-up: scale not given: the % may be the effect or the level left
# [10] = biological target: T1, Proteasome subunit beta type-8; test: Inhibition of 20S immunoproteasome beta 5 chymotrypsin-like activity in human THP-1 cell lysates using Suc-LLVY-AMC as substrate preincubated for 30 mins followed by substrate addition and measured for 90 mins by fluorescence based assay; format: subcellular, Lysate
# In short: (§2)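 Compounds incubated with cell lysates (HeLa: predominantly constitutive proteasome; THP-1: high immunoproteasome) and beta5 activity read with fluorogenic Suc-LLVY-AMC; IC50 determined.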
# [11] = biological target: T7, Proteasome subunit beta type-8 (Homo sapiens); test: Inhibition of 26S immunoproteasome beta 5 chymotrypsin-like activity in human THP-1 intact cells using […] as substrate after 2 hrs by luciferase based assay; format: cell-based
# [12] = biological target: T7, Proteasome subunit beta type-8 (Homo sapiens); test: Inhibition of 26S immunoproteasome beta 5 chymotrypsin-like activity in human HeLa intact cells using […] as substrate after 2 hrs by luciferase based assay; format: cell-based
# PBMC [13] = test: Inhibition of LPS-induced IL-6 secretion in human PBMC at 10 uM preincubated for 1 hr followed by LPS addition and measured after 24 hrs by cytometric bead array-based FACS analysis; format: functional, cell-based
# PBMC [14] = test: Inhibition of LPS-induced IL-10 secretion in human PBMC at 10 uM preincubated for 1 hr followed by LPS addition and measured after 24 hrs by cytometric bead array-based FACS analysis; format: functional, cell-based
# PBMC [15] = test: Inhibition of LPS-induced IL-1beta production in human PBMC at 10 uM preincubated for 1 hr followed by LPS addition and measured after 24 hrs by cytometric bead array-based FACS analysis; format: functional, cell-based
# PBMC [16] = test: Inhibition of LPS-induced IL-8 production in human PBMC at 10 uM preincubated for 1 hr followed by LPS addition and measured after 24 hrs by cytometric bead array-based FACS analysis; format: functional, cell-based
# PBMC [17] = test: Inhibition of LPS-induced IL-12p70 production in human PBMC at 10 uM preincubated for 1 hr followed by LPS addition and measured after 24 hrs by cytometric bead array-based FACS analysis; format: functional, cell-based
# PBMC [18] = test: Inhibition of LPS-induced TNFalpha production in human PBMC at 10 uM preincubated for 1 hr followed by LPS addition and measured after 24 hrs by cytometric bead array-based FACS analysis; format: functional, cell-based
# [19] = biological target: T7, Proteasome subunit beta type-8 (Homo sapiens); test: Time-dependent inhibition of human immunoproteasome beta 5i subunit assessed as increase in IC50 value using Suc-LLVY-AMC as substrate co-incubated with substrate without preincubation by fluorescence based analysis relative to 30 mins preincubated compound-treated control
# In short: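 IC50 against immunoproteasome beta5i (Suc-LLVY-AMC) determined without pre-incubating compound with enzyme before substrate addition, compared against pre-incubated assay.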
# [20] = biological target: T7, Proteasome subunit beta type-8 (Homo sapiens); test: Inhibition of 20S immunoproteasome beta 5 chymotrypsin-like activity in human HeLa cell lysates using Suc-LLVY-AMC as substrate preincubated for 30 mins followed by substrate addition and measured for 90 mins by fluorescence based assay; format: subcellular; details: Lysate; in short: as §2
Compound,IC50 [1] [nM],inhibition [2],inhibition [3],inhibition (INH) [4],IC50 [5],IC50 [6],IC50 [7],other results
Cc1c(-c2nsc(=O)o2)c(=O)oc2cc3occ(C4CCC4)c3cc12,433,inactive,inactive,Not Active,Nd(Insoluble),Nd(Insoluble),Nd(Insoluble),–
Cc1c(CCC(=O)NCC#N)c(=O)oc2cc3occ(C4CCCCC4)c3cc12,–,–,–,–,–,–,–,Activity [8]: 102%
Cc1c(CCC(=O)N(C)CC#N)c(=O)oc2cc3occ(C4CCCCC4)c3cc12,–,–,–,–,–,–,–,Activity [8]: 111%
Cc1c(-c2nsc(=O)o2)c(=O)oc2cc3occ(-c4ccc(F)cc4)c3cc12,200,inactive,inactive,Not Active,Nd(Insoluble),Nd(Insoluble),Nd(Insoluble),–
COc1cccc(-c2coc3cc4oc(=O)c(-c5nsc(=O)o5)c(C)c4cc23)c1,226,inactive,inactive,Not Active,Nd(Insoluble),Nd(Insoluble),Nd(Insoluble),–
Cc1c(-c2nsc(=O)o2)c(=O)oc2cc3occ(-c4ccc(Br)cc4)c3cc12,351,inactive,inactive,Not Active,Nd(Insoluble),Nd(Insoluble),Nd(Insoluble),–
Cc1c(CC(=O)NCC#N)c(=O)oc2cc3occ(C4CCCCC4)c3cc12,–,–,–,–,–,–,–,Activity [8]: 99%
CCc1ccc(-c2coc3cc4oc(=O)c(-c5nsc(=O)o5)c(C)c4cc23)cc1,174,inactive,inactive,Not Active,Nd(Insoluble),Nd(Insoluble),Nd(Insoluble),IC50 [10]: 1530 nM; inhibition [11]: inactive; inhibition [12]: inactive; inhibition (PBMC [13]): Active; inhibition (PBMC [14]): Active; inhibition (PBMC [15]): inactive; inhibition (PBMC [16]): inactive; inhibition (PBMC [17]): inactive; inhibition (PBMC [18]): inactive; inhibition [19]: Active; inhibition [20]: Active
Cc1c(CC(=O)N(C)CC#N)c(=O)oc2cc3occ(C4CCCCC4)c3cc12,–,–,–,–,–,–,–,Activity [8]: 101%
Cc1c(CC(=O)ON2C(=O)CCC2=O)c(=O)oc2cc3occ(C4CCCCC4)c3cc12,–,–,–,–,–,–,–,Activity [8]: 62%

# Now from value to compound, other results behind:
IC50 [1] [nM],inhibition [2],inhibition [3],inhibition (INH) [4],IC50 [5],IC50 [6],IC50 [7],Compound,other results
1830,–,–,–,–,–,–,Cc1c(CCC(=O)ON2C(=O)CCC2=O)c(=O)oc2cc3occ(C4CCCCC4)c3cc12,–
227,inactive,inactive,Not Active,Nd(Insoluble),Nd(Insoluble),Nd(Insoluble),COc1ccccc1-c1coc2cc3oc(=O)c(-c4nsc(=O)o4)c(C)c3cc12,–
264,inactive,inactive,Not Active,Nd(Insoluble),Nd(Insoluble),Nd(Insoluble),Cc1c(-c2nsc(=O)o2)c(=O)oc2cc3occ(C4CCCC4)c3cc12,–
13,–,–,–,–,–,–,Cc1c(-c2nsc(=O)o2)c(=O)oc2cc3occ(-c4ccccc4)c3cc12,Ratio IC50 (Homo sapiens): 80
106,inactive,inactive,Not Active,Nd(Insoluble),Nd(Insoluble),Nd(Insoluble),Cc1c(-c2nsc(=O)o2)c(=O)oc2cc3occ(C4CCCCC4)c3cc12,Activity [9]: 22%; IC50 [10]: 1010 nM; inhibition [11]: inactive; inhibition [12]: inactive; inhibition (PBMC [13]): Active; inhibition (PBMC [14]): Active; inhibition (PBMC [15]): inactive; inhibition (PBMC [16]): inactive; inhibition (PBMC [17]): inactive; inhibition (PBMC [18]): inactive; inhibition [19]: Active; inhibition [20]: Active
365,inactive,inactive,Not Active,Nd(Insoluble),Nd(Insoluble),Nd(Insoluble),Cc1cccc(-c2coc3cc4oc(=O)c(-c5nsc(=O)o5)c(C)c4cc23)c1,–
141,inactive,inactive,Not Active,Nd(Insoluble),Nd(Insoluble),Nd(Insoluble),Cc1c(-c2nsc(=O)o2)c(=O)oc2cc3occ(-c4cccs4)c3cc12,inhibition [19]: Active

# From ChEMBL document CHEMBL4334435, “A focused structure-activity relationship study of psoralen-based immunoproteasome inhibitors” (Medchemcomm, 2019)
